# Assay outcomes as filed in PubChem.
# Shown are actives, neighbours in structure and some others; about 2.3% of the full set was active somewhere.
# TRPC6 act – mouse TRPC6 channel activation; HEK293-TRPC6 membrane potential dye fluorescence; stronger effect = higher value; Q61143; 310,000 tested, 0.13% active; B-score at 10 µM; AID 2550;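 active = B-score of the integrated fluorescence ratio above library mean plus 3 SD, and starting fluorescence ratio within library mean plus 5 SD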;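 also: higher score means more depolarization so channel activation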
# Target sequence (Q61143 whole entry, looked up): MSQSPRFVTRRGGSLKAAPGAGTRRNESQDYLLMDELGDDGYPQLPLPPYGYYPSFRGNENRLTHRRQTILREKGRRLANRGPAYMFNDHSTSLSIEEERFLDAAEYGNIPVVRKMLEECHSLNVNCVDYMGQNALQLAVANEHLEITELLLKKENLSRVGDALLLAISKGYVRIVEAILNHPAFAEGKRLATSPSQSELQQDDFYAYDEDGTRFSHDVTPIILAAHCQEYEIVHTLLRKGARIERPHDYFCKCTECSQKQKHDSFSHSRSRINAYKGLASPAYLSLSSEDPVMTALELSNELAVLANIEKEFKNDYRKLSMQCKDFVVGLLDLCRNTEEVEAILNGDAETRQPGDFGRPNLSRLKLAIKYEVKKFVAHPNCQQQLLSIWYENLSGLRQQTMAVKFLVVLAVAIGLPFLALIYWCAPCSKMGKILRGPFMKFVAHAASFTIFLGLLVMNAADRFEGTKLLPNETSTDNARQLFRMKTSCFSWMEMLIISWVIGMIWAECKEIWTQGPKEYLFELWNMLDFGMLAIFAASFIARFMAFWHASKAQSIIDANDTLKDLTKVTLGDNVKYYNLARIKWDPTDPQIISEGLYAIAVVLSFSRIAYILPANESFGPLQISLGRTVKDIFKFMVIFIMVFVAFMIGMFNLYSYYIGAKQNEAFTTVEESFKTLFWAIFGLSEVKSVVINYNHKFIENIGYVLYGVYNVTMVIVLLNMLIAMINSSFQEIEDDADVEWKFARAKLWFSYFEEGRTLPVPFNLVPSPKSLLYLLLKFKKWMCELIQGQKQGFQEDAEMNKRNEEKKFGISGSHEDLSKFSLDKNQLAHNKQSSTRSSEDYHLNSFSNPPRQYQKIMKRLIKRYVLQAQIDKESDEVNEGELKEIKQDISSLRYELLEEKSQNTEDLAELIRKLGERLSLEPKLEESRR
# TRPC6 inhibitor – mouse TRPC6 channel inhibition; Q61143; HEK293-TRPC6, membrane potential dye, ACh-evoked depolarization; stronger effect = lower value; B-score at 10 µM; 310,000 tested, 1.1% active; AID 2553;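 active = B-score under library mean minus 3 SD, initial fluorescence not abnormally high, positive integrated signal ratio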;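 also: B-score derived from integrated fluorescence ratio over the kinetic read; more negative B-score means stronger inhibition of depolarization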
# TRPC4 inh – blocks the mouse TRPC4 cation channel | Q9QUQ5 | HEK293 TRPC4beta/mu-opioid, DAMGO-evoked Fluo4 calcium flux; stronger effect = lower value | B-score at 10 µM | 300,000 tested, 0.39% active | AID 2247;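 active = B-score over 3 SD under the library average, no early fluorescence shift, positive overall ratio signal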
#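 Signal: kinetic Fluo4 fluorescence imaging of calcium influx. Material: stable TRPC4beta/mu-opioid receptor HEK293 cells. Probe or stimulus: DAMGO in two steps, submaximal then maximal.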
# TRPC4 agonist – activators of mouse TRPC4 channel; 310,000 tested, 0.49% active; HEK293 TRPC4beta/mu-opioid, Fluo4 calcium fluorescence; stronger effect = higher value; B-score at 10 µM;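 active = B-score above 5 SD of library B-scores, and initial fluorescence ratio not above library mean plus 5 SD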;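 also: positive B-score marks a calcium rise read as TRPC4 activation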
#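 System – HEK293 cells stably co-expressing mouse TRPC4beta and mu-opioid receptor · Signal – Fluo4 calcium-sensitive dye fluorescence, kinetic, 1 Hz baseline · Benchmarks – buffer (low) and maximal DAMGO (high) · Read-out – B score of integrated fluorescence ratio per well · Incubation – dye loading 45 min room temperature, 110 s kinetic read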
# TRPC4 PAM – TRPC4 (mouse) allosteric potentiation | Q9QUQ5 | HEK293 TRPC4beta/mu-opioid, DAMGO EC20, Fluo-4 Ca2+ flux; stronger effect = higher value | B-score at 10 µM | 310,000 tested, 0.42% active | AID 2227;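 active = B-score of calcium response area above 5 SD of library B-scores, with initial fluorescence ratio within 5 SD of library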;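 also: B-score of integrated fluorescence ratio over time as area under calcium response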
# * marks the source's active call; other numbers are inactive results; i = inactive.
SMILES,TRPC6 act,TRPC6 inhibitor,TRPC4 inh,TRPC4 agonist,TRPC4 PAM
Cc1nc(NC(=O)c2ccc(Br)o2)ccc1Br,i,i,i,i,i
O=C1[C@@H]2CSCN2C(=O)CN1Cc1ccc(F)cc1,i,i,i,i,i
CCc1sc(C(C2C(=O)CC(C)(C)CC2=O)C2C(=O)CC(C)(C)CC2=O)cc1[N+](=O)[O-],i,i,i,95*,i
COC(=O)/C=C1\SC(=NC(=O)c2ccc(C)cc2)NC1=O,i,i,i,i,i
O=S(=O)(c1cc(Cl)c(Cl)cc1Cl)N1CCN2CCCC2C1 (stereo unspecified),i,i,i,67*,i
CCN(CC)CCn1c(=N)n(CC(O)COc2ccccc2)c2ccccc21 (stereo unspecified),i,i,-6*,i,i
Cc1cc[n+](CC[n+]2ccc(C)cc2)cc1,i,i,i,i,i
N#CCCCCn1ccc(NC(=O)c2ccc(Cl)cc2O)n1,i,i,i,i,i
CCOC(=O)N1CCN(C2=Nc3cccc4cccc2c34)CC1,i,-7.4*,i,i,i
CS(=O)(=O)c1ccc(Cl)c(NC(=O)C2CCCN(C(=O)c3ccc(Cl)cc3)C2)c1 (stereo unspecified),i,i,i,i,i
COc1ccccc1/C=N/Nc1cc(C)nc2ccc(C)cc12,i,i,i,i,i
O=S(=O)(c1ccccc1Cl)N1CCC(Cc2ccccc2)CC1,i,i,i,i,20*
Cc1ccc(Cn2c(CN(C)Cc3ccccc3)nc3c2c(=O)n(C)c(=O)n3C)cc1,i,i,i,i,10*
CCOc1ccc(CC(=O)NNC(=S)NCCc2ccccc2)cc1,i,i,i,i,i
Cc1ccccc1C(=O)Nc1c(C(=O)N(CCN(C)C)Cc2ccco2)oc2ccccc12,i,i,-6*,45*,i
C=C(c1ccc(O)cc1)c1ccc(O)cc1,i,i,-6*,i,i
CCN1CCCC1CNCc1ccc(Cl)cc1Cl (stereo unspecified),i,i,i,i,29*
Cc1cc(/C=N/NC(N)=S)c(C)n1-c1ccc(Cl)c(Cl)c1,i,i,i,i,i
CN(CC(=O)NCC(c1ccco1)N1CCCCC1)S(=O)(=O)c1ccc(Cl)cc1 (stereo unspecified),i,i,i,i,i
CC(C)COc1ccc(CN=C(N)N=C(N)N)cc1Cl,i,i,i,50*,i
Cc1cc(N2CCCCC2)nc(N)n1,i,i,i,80*,i
COC(=O)c1ccc(CN2CCC(n3nccc3NC(=O)C3CC3)CC2)cc1,i,i,i,i,i
COc1ccc(Br)cc1CNC(=O)CCNC(=O)Cn1ccc2ccccc2c1=O,i,i,i,i,i
CCOC(=O)N1CCC(NC(=O)c2ccc3c(c2)N=C(C)c2c(C)ccc(C)c2S3)CC1,i,i,i,i,i
Cc1cc(Nc2cccc(O)c2)c2ccccc2n1,i,i,-5*,i,i
SMILES,TRPC6 act,TRPC6 inhibitor,TRPC4 inh,TRPC4 agonist,TRPC4 PAM
Cc1onc(-c2c(Cl)cccc2Cl)c1NC(=O)NN(C)C,i,i,i,i,i
CCCC/C(C)=N/NC(=O)Nc1ccccc1,i,i,i,74*,i
Cc1cccc(C)c1N1CCc2cn[nH]c21,i,i,-6*,i,i
Cc1c(Cl)cccc1NC(=S)NCCc1ccccn1,i,i,i,60*,i
O=S(=O)(NCCCCNS(=O)(=O)c1ccc(F)cc1)c1ccc(F)cc1,i,i,i,i,i
CCN1CCN(c2ccc(S(=O)(=O)N3CCOCC3)cc2NC(=O)C(C)Oc2cccc(Cl)c2)CC1 (stereo unspecified),i,i,i,101*,i
CC1CCc2[nH]c3ccc(C(=O)N4CCCC(C(F)(F)F)C4)cc3c2C1 (stereo unspecified),i,i,i,i,i
O=[N+]([O-])c1ccc(N2CCCC2)nc1N1CCCC1,i,i,i,144*,i
C=CCn1c(COc2cccc3ccc(C)nc23)nnc1SCC(N)=O,i,i,i,i,i
C=CCC1(N(C(C)=O)c2ccccc2)CCCCC1,i,i,i,i,i
CCCCN(CC)CCCNC(=S)Nc1ccc2nc(N3CCN(C)CC3)cc(C)c2c1,i,i,i,i,i
CC1CCC(NC(=O)CNC(=O)Cc2cccc3ccccc23)CC1 (stereo unspecified),i,i,i,i,i
COC(=O)CCCn1nc(NC(=O)c2ccco2)cc1C,i,i,i,i,i
O=C(NCCc1ccccc1)C1CCC(=O)N(Cc2cccc(C(F)(F)F)c2)C1 (stereo unspecified),i,i,i,i,i
COc1cc(Nc2c3c(nc4ccccc24)CCC3)cc(OC)c1OC,i,i,i,i,i
CCCOc1cccc(C2C(C(=O)c3cccs3)=C(O)C(=O)N2Cc2cccnc2)c1 (stereo unspecified),i,i,i,i,i
CC(C)(C)c1ccc(C(=O)C2CCCN(C(=O)CCn3cncn3)C2)cc1 (stereo unspecified),i,i,i,i,i
O=C(NC1CCN(C(=O)NCc2ccccc2)CC1)c1ccccc1,i,i,i,i,i
CCN(CCO)Cc1csc2ccc(Br)cc12,i,i,i,i,18*
CC(C)C1CC(CCNCc2ccc(N(C)C)cc2)(c2ccccc2)CCO1 (stereo unspecified),i,i,i,100*,i
O=C(CSc1ccsc1[N+](=O)[O-])N1CCN(c2ccccn2)CC1,i,i,i,i,i
CC1CCC(C(C)C)C(OCC(O)C[N+]2(C)CCCCC2)C1 (stereo unspecified),i,i,i,i,i
COc1ccc(CCN2CCCC(CN(C)C(=O)c3ccoc3)C2)cc1 (stereo unspecified),i,i,i,i,19*
CCC(=O)c1ccc(N2CCN(C(=O)c3ccccc3Br)CC2)c(F)c1,i,i,i,i,28*
CCCC(=O)N1CCN(Cc2ccc3c(c2)OCO3)CC1,i,i,i,i,i
OC1(c2cccs2)CN(c2ccc(Cl)cc2)C2=[N+]1CCCC2 (stereo unspecified),i,i,-6*,i,i
